Test results: ChEMBL document CHEMBL1151709, “Antileishmanial constituents of the Panamanian endophytic fungus Edenia sp” (J Nat Prod, 2008)

Tests used:
Leishmania donovani = test: Antileishmanial activity against Leishmania donovani LD-1S/MHOM/SD/00-strain 1S amastigotes; type: functional, organism-based
How it was run: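 Axenic (cell-free) L. donovani amastigotes; parasite growth and survival read with PicoGreen. Single-concentration screen at 10 μg/mL in duplicate, expressed as % growth versus control; samples at ≤50% growth then tested at […], 0.08, 0.4, 2 and 10 μg/mL to derive IC50. Amphotericin B positive control.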

Plasmodium falciparum = test: Antimalarial activity against Plasmodium falciparum; type: functional, organism-based
How it was run: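 Run per the authors' earlier protocol with chloroquine as positive control; duplicate wells at 10, 2, 0.4, 0.08 and 0.016 μg/mL.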

[1] = Therapeutic index, ratio of IC50 for african green monkey Vero cells to IC50 for Leishmania donovani LD-1S/MHOM/SD/00-strain 1S amastigotes; type: cell-based; details: read-out: Ratio IC50
How it was run: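 Therapeutic window calculated as Vero-cell IC50 (MTT cytotoxicity) divided by IC50 against axenic L. donovani amastigotes (PicoGreen growth/survival assay).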

Trypanosoma cruzi = test: Antitrypanosomal activity against Trypanosoma cruzi; type: functional, organism-based
How it was run: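 Buckner et al. protocol with nifurtimox as positive control; tested in duplicate at 10, 2, 0.4, 0.08 and 0.016 μg/mL.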

Vero = test: Cytotoxicity against african green monkey Vero cells by MTT assay; type: cell-based; details: Chlorocebus sabaeus
[2] = Leishmania donovani, 1S, read-out: IC50

Row | Compound | IC50 (Leishmania donovani; [2]) | IC50 (Plasmodium falciparum) [µM] | selectivity ratio [1] | IC50 (Trypanosoma cruzi) | IC50 (Vero) [µM] | IC50 (Leishmania donovani) [µg/mL]
1 | COc1cc2c(c(OC)c1)C(C)=[N+](c1ccc(OC)c3c(OC)cc(C)cc13)[C@@H](C)C2.O=C([O-])C(F)(F)F [ANCISANCISTROCLADINIUM A] | 0.722 µg/mL | – | – | – | – | –
2 | O=C1C=C[C@]23Oc4ccc(O)c5c4[C@](CCC5=O)(Oc4cccc1c42)O3 [PREUSSOMERIN EG1] | 120 nM | 16.5 | 75 | > 10 µM | 9 | –
3 | Oc1cccc2c1[C@@H](O)CCC21Oc2cccc3cccc(c23)O1 | 8400 nM | > 10 | 18 | 26.5 µM | 150 | –
4 | O=C1C=CC(=O)C2=C1[C@@H](O)CCC21Oc2cccc3cccc(c23)O1 | 620 nM | > 10 | 245 | > 10 µM | 152 | –
5 | COc1cc2c(c(OC)c1)C(C)=[N+](c1ccc3cc(C)cc(OC)c3c1O)[C@@H](C)C2.O=C([O-])C(F)(F)F [ANCISTROCLADINIUM B] | 1.1 µg/mL | – | – | – | – | –
6 | C[C@@H]1[C@H](O)[C@@H](C)/C=C/C=C/C=C/C=C/C=C/C=C/C=C/[C@H](O[C@@H]2O[C@H](C)[C@@H](O)[C@H](N)[C@@H]2O)C[C@@H]2O[C@](O)(C[C@@H](O)C[C@@H](O)[C@H](O)CC[C@@H](O)C[C@@H](O)CC(=O)O[C@H]1C)C[C@H](O)[C@H]2C(=O)O [AMPHOTERICIN B] | – | – | – | – | – | 0.07
7 | O=C1CCC2(Oc3cccc4cccc(c34)O2)c2cccc(O)c21 [PALMARUMYCIN CP2] | 3930 nM | > 10 | 41 | 18.5 µM | 162 | –
8 | O=C1CCC2(Oc3cccc4cccc(c34)O2)c2c(O)ccc(O)c21 [PALMARUMYCIN CP17] | 1340 nM | > 10 | 130 | > 10 µM | 174 | –
9 | CC1CS(=O)(=O)CCN1/N=C/c1ccc([N+](=O)[O-])o1 (centres undefined) [NIFURTIMOX] | – | – | – | 3 µg/mL | – | –
